Calls of active or inactive are those of the source. The calls are words filed in the database; no cut-off is given here.
What was measured:
[1] = Antiproliferative activity against mouse BMOL-NT cells assessed as cell growth by measuring doubling time at 10 uM measured every 4 hrs for 3 days by IncuCyte zoom live cell analysis (reference value: 18 to 19 hrs); assay type: cell-based; settings: 72 h, time 3 day
[2] = Antiproliferative activity against mouse BMOL-T cells assessed as change in doubling time at 10 uM measured every 4 hrs for 3 days by IncuCyte zoom live cell analysis relative to control; assay type: functional; settings: time 3 day
[3] = Antiproliferative activity against mouse BMOL-T cells assessed as cell growth by measuring doubling time at 10 uM measured every 4 hrs for 3 days by IncuCyte zoom live cell analysis (reference value: 14.3 to 15 hrs); assay type: functional; settings: time 3 day
BMOL-T [4] = experiment: Effect on STAT3 expression in mouse BMOL-T cells at 10 uM by AlphaLISA assay; assay type: functional, cell-based
Method in brief: (§1)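 AlphaLISA in BMOL-T cells treated at 10 µM with 0.1% DMSO vehicle as control. Read as normalised fluorescence for total STAT3, or as the ratio of total STAT3 to p-STAT3. n ≥ 3, SEM. Significance by ANOVA with Dunnett's test.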

[5] = molecular target: Signal transducer and activator of transcription 3 (Mus musculus) (UniProt P42227); experiment: Inhibition of STAT3 phosphorylation in mouse BMOL-T cells at 10 uM by AlphaLISA assay; assay type: cell-based; method in brief: as §1
Sequence of Signal transducer and activator of transcription 3 (Mus musculus) (P42227 whole entry): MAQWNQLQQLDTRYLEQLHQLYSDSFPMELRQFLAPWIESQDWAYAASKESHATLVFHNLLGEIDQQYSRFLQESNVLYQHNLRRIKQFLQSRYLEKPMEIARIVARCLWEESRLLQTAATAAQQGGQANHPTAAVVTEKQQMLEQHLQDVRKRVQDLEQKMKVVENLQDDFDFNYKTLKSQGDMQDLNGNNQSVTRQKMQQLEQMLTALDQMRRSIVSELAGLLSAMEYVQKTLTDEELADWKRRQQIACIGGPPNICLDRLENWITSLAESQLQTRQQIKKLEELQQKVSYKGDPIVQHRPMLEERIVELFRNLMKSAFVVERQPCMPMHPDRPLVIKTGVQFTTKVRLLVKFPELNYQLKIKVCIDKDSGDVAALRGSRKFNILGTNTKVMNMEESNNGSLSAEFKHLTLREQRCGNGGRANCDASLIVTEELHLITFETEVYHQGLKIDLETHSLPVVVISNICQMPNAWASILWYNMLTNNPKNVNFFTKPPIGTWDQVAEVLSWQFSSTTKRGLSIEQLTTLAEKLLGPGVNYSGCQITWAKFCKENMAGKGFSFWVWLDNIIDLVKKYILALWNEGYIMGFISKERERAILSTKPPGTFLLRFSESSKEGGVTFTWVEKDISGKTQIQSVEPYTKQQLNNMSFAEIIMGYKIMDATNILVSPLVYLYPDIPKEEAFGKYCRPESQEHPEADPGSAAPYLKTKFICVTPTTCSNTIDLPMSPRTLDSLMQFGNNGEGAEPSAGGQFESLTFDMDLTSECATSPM

[6] = Antiproliferative activity against mouse BMOL-NT cells assessed as change in doubling time at 10 uM measured every 4 hrs for 3 days by IncuCyte zoom live cell analysis relative to control; assay type: cell-based; settings: 72 h, time 3 day
BMOL-T [7] = experiment: Antiproliferative activity against mouse BMOL-T cells assessed as cell growth inhibition at 10 uM measured every 4 hrs for 3 days by IncuCyte zoom live cell analysis relative to control; assay type: functional; settings: time 3.0 day
[8] = Antiproliferative activity against mouse BMOL-NT cells assessed as cell growth inhibition at 10 uM measured every 4 hrs for 3 days by IncuCyte zoom live cell analysis relative to control; assay type: cell-based; settings: time 3 day; for inhibition at 72 h, 10 µM: BMOL-NT cells; for Activity: bmol-nt, 72 h, 10 µM
[9] = Selectivity for antiproliferative activity against mouse BMOL-T cells over mouse BMOL-NT cells at 10 uM measured every 4 hrs for 3 days by IncuCyte zoom live cell analysis; settings: time 3 day

Compound	Time [1] [h]	Activity [2] [%]	Time [3] [h]	further results
CC(C)c1ccc(Nc2ccc3c(c2)C(=O)N(C2CCC(=O)NC2=O)C3=O)cc1 (stereo not given)	17.2	3	14.1	
CN1C(=O)CCC(N2C(=O)c3cccc(Sc4ccc(C(C)(C)C)cc4)c3C2=O)C1=O (stereo not given)	24	14	16.3	Activity (BMOL-T [4]): inactive; inhibition [5]: inactive; Activity [6]: 26%
O=C1CCC(N2C(=O)c3cccc(Oc4ccccc4)c3C2=O)C(=O)N1 (stereo not given)	16.9	6	14.3	
CCc1ccc(Nc2cccc3c2C(=O)N(C2CCC(=O)NC2=O)C3=O)cc1 (stereo not given)				Activity (BMOL-T [7]): Active; inhibition at 72 h, 10 µM [8]: ≤ 10%
O=C1CCC(N2C(=O)c3cccc(Sc4ccccc4)c3C2=O)C(=O)N1 (stereo not given)	16.8	2	13.8	Activity [6]: 1%
O=C1CCC(N2C(=O)c3ccc(Nc4ccccc4)cc3C2=O)C(=O)N1 (stereo not given)	17.4	4	14.7	
O=C1CCC(N2C(=O)c3ccccc3C2=O)C(=O)N1 (stereo not given) [THALIDOMIDE]	18		15	
CN(C)c1ccc(Nc2cccc3c2C(=O)N(C2CCC(=O)NC2=O)C3=O)cc1 (stereo not given)				Activity (BMOL-T [7]): Active
Cc1ccc(Sc2cccc3c2C(=O)N(C2CCC(=O)NC2=O)C3=O)cc1 (stereo not given)	19.3			
O=C1CCC(N2C(=O)c3cccc(Nc4ccc(O)cc4)c3C2=O)C(=O)N1 (stereo not given)				Activity (BMOL-T [7]): Active
O=C1CCC(N2C(=O)c3cccc(Cc4ccccc4)c3C2=O)C(=O)N1 (stereo not given)	17.7		13.8	Activity [6]: 2%
O=C1CCC(N2C(=O)c3cccc(Sc4ncccn4)c3C2=O)C(=O)N1 (stereo not given)				Activity [8]: Non-Toxic
CCCCc1ccc(Nc2cccc3c2C(=O)N(C2CCC(=O)NC2=O)C3=O)cc1 (stereo not given)				Activity (BMOL-T [7]): Active; inhibition at 72 h, 10 µM [8]: ≤ 10%
CC(C)c1ccc(S(=O)(=O)c2cccc3c2C(=O)N(C2CCC(=O)NC2=O)C3=O)cc1 (stereo not given)	17.4	3	14.9	Activity [6]: 3%
CNC(=O)c1cc(Oc2ccc(NC(=O)Nc3ccc(Cl)c(C(F)(F)F)c3)cc2)ccn1 [SORAFENIB]	50	382	71	Selectivity ratio [9]: 2.1; Activity [6]: 181%
O=C1CCC(N2C(=O)c3cccc(Nc4ccccn4)c3C2=O)C(=O)N1 (stereo not given)				Activity [8]: Toxic
CC(C)c1ccc(Nc2cccc3c2C(=O)N(C2CCC(=O)NC2=O)C3=O)cc1 (stereo not given)	17.3	19	16.3	

— ChEMBL document CHEMBL4814031, “In pursuit of a selective hepatocellular carcinoma therapeutic agent: Novel thalidomide derivatives with antiproliferative, antimigratory and STAT3 inhibitory properties” (Eur J Med Chem, 2021)
